In ChEMBL document CHEMBL1158681, “Flavones and sesquiterpene lactones from Achillea atrata subsp. multifida: antimicrobial activity” (1999):
≈ marks a conversion by molar mass, not a printed value. Calls of active or inactive are those of the source. The calls are words filed in the database; no cut-off is given here.

What was measured:
[1] = tested on: Staphylococcus aureus; assay: Antimicrobial activity against Staphylococcus aureus ATCC 25923 after 24 hrs by agar well diffusion method; assay type: functional, organism-based
How it was run: (§1)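 Agar well diffusion: stationary-phase culture suspended in saline at approx. 10^5 cfu/mL, 200 µL spread on Mueller-Hinton agar (bacteria) or Sabouraud agar (yeast, fungi). Test samples at 50 µg/50 µL added to wells. Incubated 24 h (bacteria, yeast) or 48 h (fungi). Read-out is inhibition zone diameter.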

[2] = tested on: Aspergillus niger; assay: Antimicrobial activity against Aspergillus niger after 48 hrs by agar well diffusion method; assay type: functional, organism-based; how it was run: as §1
[3] = tested on: Bacillus subtilis; assay: Antimicrobial activity against Bacillus subtilis IP 5832 after 24 hrs by agar well diffusion method; assay type: functional; how it was run: as §1
[4] = tested on: Candida albicans; assay: Antimicrobial activity against Candida albicans ATCC 24433 after 24 hrs by agar well diffusion method; assay type: functional; how it was run: as §1
[5] = tested on: Candida albicans; assay: Antimicrobial activity against Candida albicans ATCC 24433 after 24 hrs using sabouraud liquid medium; assay type: functional
How it was run: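 Broth MIC in duplicate in Sabouraud liquid medium. Samples made up at 1 mg/mL in DMSO, then serially diluted over 100-0.1 µg/mL. Inoculum is stationary-phase culture at 10^5 cfu/mL. Incubated 37 °C for 24 h. MIC taken as the lowest concentration preventing any visible growth.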

[6] = tested on: Escherichia coli; assay: Antimicrobial activity against Escherichia coli ATCC 25922 after 24 hrs by agar well diffusion method; assay type: functional; how it was run: as §1

## O=c1cc(-c2ccc(O)cc2)oc2cc(O[C@@H]3O[C@H](CO)[C@@H](O)[C@H](O)[C@H]3O)cc(O)c12 [APIGETRIN]
[1]
  Activity: inactive
[2]
  Activity: inactive
[3]
  inhibition zone (IZ): 6 mm

## COc1ccc(-c2oc3cc(O)c(OC)c(O)c3c(=O)c2OC)cc1 [SANTIN]
[1]
  Activity: inactive
[2]
  Activity: inactive
[4]
  inhibition zone (IZ): 8 mm
[5]; ATCC 24433, 24 h
  MIC: 3 µg/mL (≈ 8.71 µM)
[6]
  inhibition zone (IZ): 6 mm
[3]
  inhibition zone (IZ): 6 mm

## NYSTATIN
[5]
  MIC: 3.12 µg/mL

## COc1ccc(-c2oc3cc(O)c(OC)c(O)c3c(=O)c2OC)cc1O [CENTAUREIDIN]
[1]
  Activity: inactive
[2]
  Activity: inactive
[4]
  inhibition zone (IZ): 11 mm
[5]; ATCC 24433, 24 h
  MIC: 3 µg/mL (≈ 8.33 µM)
[3]
  inhibition zone (IZ): 6 mm

## O=c1cc(-c2ccc(O)cc2)oc2cc(O)cc(O)c12 [APIGENIN]
[1]
  Activity: inactive
[2]
  Activity: inactive
[4]
  inhibition zone (IZ): 10 mm
[5]; ATCC 24433, 24 h
  MIC: 3 µg/mL (≈ 11.1 µM)
[6]
  inhibition zone (IZ): 6 mm
[3]
  inhibition zone (IZ): 6 mm
